Among the data in ChEMBL document CHEMBL1126651, “Synthesis and biological evaluation of 1-[1-(2-benzo[b]thienyl)cyclohexyl]piperidine homologues at dopamine-uptake and phencyclidine- and sigma-binding sites” (J Med Chem, 1993) are IC50, Ki and Ratio values, retold here.

Assay [1] deals with T1, Sodium-dependent dopamine transporter (Rattus norvegicus, UniProt P23977). The assay is described as follows: Displacement of [3H]BTCP (1-[1-(2-benxo[b]thienyl)cyclohexyl]piperidine) from rat forebrain dopamine transporter. Put shortly:
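Rat forebrain membranes (40000 g pellet) in 0.32 M sucrose/10 mM Tris·HCl pH 7.4. 0.4-0.6 nM [3H]BTCP incubated with test compound in 50 mM Na phosphate buffer, pH 7.4, for 90 min on ice. Nonspecific binding with 10 µM BTCP. Filtration, then scintillation counting. Six concentrations in triplicate, duplicate experiments on different preparations. IC50 taken as 50% inhibition of total binding.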
In general terms: Displacement assays read how much labelled ligand stays bound in the presence of the test substance.

The target of assay [2] is T1, Sodium-dependent dopamine transporter. Kind of assay: Inhibition of [3H]cocaine binding to rat forebrain […]. Put shortly:
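Rat forebrain membranes washed in 0.25 M sucrose/10 mM Na2HPO4 pH 7.4. […] Filtration with ice-cold saline wash, then scintillation counting. Six concentrations in triplicate, duplicate experiments on different preparations. IC50 taken as 50% inhibition of total binding.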

The target in assay [3] is Glutamate NMDA receptor. Kind of assay: Binding affinity of compound at site labelled by [3H]TCP in guinea pig brain homogenates. It counts as tissue-based.
The species entered for assay [4] is Rattus norvegicus. The assay is described as follows: (§1) Compound is evaluated for [3H]dopamine uptake inhibition in rat forebrain. It counts as functional.
Assay [5] in a line: Ratio of IC50 of [3H]cocaine to that of dopamine. It counts as functional.
Assay [6] has as its target Glutamate NMDA receptor. The assay is described as follows: Ability of compound to displace [3H]TCP from rat brain homogenates. It counts as tissue-based.
For assay [7], the target named is Glutamate NMDA receptor. Kind of assay: Ability to displace [3H]-TCP from rat brain homogenate. It counts as tissue-based.
The species entered for assay [8] is Rattus norvegicus. The assay is described as §1.

T1 sequence (P23977 whole entry): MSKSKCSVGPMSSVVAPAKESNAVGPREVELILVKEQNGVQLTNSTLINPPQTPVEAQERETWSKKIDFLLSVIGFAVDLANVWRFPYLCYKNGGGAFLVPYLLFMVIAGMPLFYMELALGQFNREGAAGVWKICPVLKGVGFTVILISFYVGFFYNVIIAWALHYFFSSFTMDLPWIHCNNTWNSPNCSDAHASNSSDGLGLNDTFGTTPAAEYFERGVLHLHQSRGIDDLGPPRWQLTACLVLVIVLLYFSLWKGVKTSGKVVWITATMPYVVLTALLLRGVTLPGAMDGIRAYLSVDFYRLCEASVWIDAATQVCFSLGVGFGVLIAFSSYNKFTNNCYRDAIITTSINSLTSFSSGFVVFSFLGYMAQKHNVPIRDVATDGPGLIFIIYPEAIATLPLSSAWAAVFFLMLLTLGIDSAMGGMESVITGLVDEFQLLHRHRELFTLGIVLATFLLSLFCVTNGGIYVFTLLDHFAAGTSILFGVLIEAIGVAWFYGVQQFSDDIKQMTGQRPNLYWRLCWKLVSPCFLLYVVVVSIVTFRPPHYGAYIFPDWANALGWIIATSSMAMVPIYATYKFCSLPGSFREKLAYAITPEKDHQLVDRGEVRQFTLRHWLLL

What is called IC50 is the concentration needed to halve the response being measured. Lower therefore signals inhibition by little substance. The term Ki denotes a measure of affinity in units of concentration, obtained from inhibition or displacement. Read a high Ki as weaker binding. Regarding `c1ccc2sc(C3(N4CCCCC4)CCCC3)cc2c1`, the half-inhibitory concentration (IC50) was found to be 15 nM in assay [1], 76 nM in assay [2] and 24 nM in the assay filed under Rattus norvegicus [4]. In addition, the Ki on Glutamate NMDA receptor [3] is > 10000 nM. Also, the Ratio in assay [5] stood at 3.2.
As to `c1ccc2sc(C3(N4CCCC4)CCCCCC3)cc2c1`, the figures for the 50% inhibitory concentration (IC50) (in assay [1]; in assay [2]; in the assay filed under Rattus norvegicus [4]) were 13 nM, 52 nM and 27 nM, respectively. Moreover, the Ki on Glutamate NMDA receptor [6] was > 10000 nM. In addition, the Ratio in assay [5] worked out at 1.9.
With `c1ccc2sc(C3(N4CCCCCC4)CCCCC3)cc2c1`, the IC50 in assay [1] is 18 nM; in assay [2] it was 36 nM; in the assay filed under Rattus norvegicus [4] it was 43 nM. For the same compound, the Ki on Glutamate NMDA receptor [3] is > 10000 nM. Further, in assay [5], the Ratio was found to be 0.84.
For `c1ccc2sc(C3(N4CCCCC4)CCCCCC3)cc2c1`, the concentration for half-maximal inhibition (IC50) in assay [1] came out at 19 nM; in assay [2] it was 111 nM; in the assay listed under Rattus norvegicus [4] it was 55 nM. Also, the Ki at Glutamate NMDA receptor [6] was > 10000 nM. The Ratio in assay [5] amounted to 2.
As to `NC1(c2cc3ccccc3s2)CCCC1`, the IC50 was 630 nM in assay [1], 933 nM in assay [2] and 148 nM in the assay filed under Rattus norvegicus [4]. Besides, the Ki at Glutamate NMDA receptor [6] was > 10000 nM. For the same compound, in assay [5], the Ratio was determined as 6.3.
For the compound `c1ccc2sc(C3(N4CCCCC4)CCCCC3)cc2c1`, the results for the concentration for half-maximal inhibition (IC50) (in assay [1]; in assay [2]; in the assay filed under Rattus norvegicus [4]) were 0.66 nM, 41 nM and 9 nM, respectively. Besides, in assay [5], the Ratio stood at 4.6. In addition, the inhibition constant Ki at Glutamate NMDA receptor [7] is > 10000 nM.
In the case of `c1ccc2sc(C3(N4CCCC4)CCCC3)cc2c1`, the concentration for half-maximal inhibition (IC50) came to 13 nM in assay [1], 26 nM in assay [2] and 19 nM in the assay listed under Rattus norvegicus [4]. Also, the Ki at Glutamate NMDA receptor [3] is > 10000 nM. Further, the Ratio in assay [5] was 1.4.
As to `c1ccc2sc(C3(N4CCCC4)CCCCC3)cc2c1`, the results for the IC50 (in assay [1]; in assay [2]; in the assay listed under Rattus norvegicus [4]) were 6.7 nM, 12 nM and 11 nM, respectively. For the same compound, the Ki on Glutamate NMDA receptor [3] is > 10000 nM. Moreover, the Ratio in assay [5] was 1.1.
Taken in the same sequence, the figures for `NC1(c2cc3ccccc3s2)CCCCC1` were 123 nM, 684 nM, 78 nM, > 10000 nM and 8.8.
Consider `c1ccc2sc(C3(N4CCCCCC4)CCCC3)cc2c1`, for which the IC50 in assay [1] worked out at 21 nM; in assay [2] it was 62 nM; in the assay filed under Rattus norvegicus [4], 132 nM. Further, on Glutamate NMDA receptor [3], the inhibition constant Ki was > 10000 nM. The Ratio in assay [5] amounted to 0.47.
As for `NC1(c2cc3ccccc3s2)CCCCCC1`, the IC50 in assay [1] turned out to be 416 nM; in assay [2], 1340 nM; in the assay listed under Rattus norvegicus [4] it was 550 nM. Besides, the inhibition constant Ki on Glutamate NMDA receptor [6] was > 10000 nM. Moreover, the Ratio in assay [5] worked out at 2.4.
In the assay filed under Rattus norvegicus [8], `COC(=O)[C@H]1[C@@H](OC(=O)c2ccccc2)C[C@@H]2CC[C@H]1N2C` [COCAINE] gave an IC50 of 138 nM.
Take `c1ccc2sc(C3(N4CCCCCC4)CCCCCC3)cc2c1`: the half-inhibitory concentration (IC50) in assay [1] was found to be 67 nM; in assay [2] it was 386 nM; in the assay filed under Rattus norvegicus [4], 252 nM. Further, the Ki on Glutamate NMDA receptor [6] is > 10000 nM. Also, in assay [5], the Ratio came out at 1.5.
